{"source": "ChEMBL document CHEMBL1121369", "about": "“Antihypertensive (2-aminoethyl)thiourea derivatives. 1” (J Med Chem, 1980)", "key": {"Rattus norvegicus [1]": {"test_system": "Rattus norvegicus", "experiment": "Compound is measured for oral antihypertensive activity in groups of 6-12 conscious spontaneously hypertensive rats at 100 mg/kg", "type": "functional", "outline": "(§1)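 Male spontaneously hypertensive rats of Wistar–Okamoto origin (12–15 weeks old, bred in-house) were dosed orally, in groups of 6–12 and conscious. Each rat was warmed for 5–10 min at 37–38 °C, then restrained. Systolic pressure was read indirectly at the tail with an occluding cuff and a piezoelectric pulse transducer, before dosing and at 1, 3, 6 and 24 h after.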"}, "Rattus norvegicus [2]": {"test_system": "Rattus norvegicus", "experiment": "Compound is measured for oral antihypertensive activity in groups of 6-12 conscious spontaneously hypertensive rats at 30 mg/kg", "type": "functional", "outline": "as §1"}, "Rattus norvegicus [3]": {"test_system": "Rattus norvegicus", "experiment": "Compound is measured for oral antihypertensive activity in groups of 6-12 conscious spontaneously hypertensive rats at 10 mg/kg", "type": "functional", "outline": "as §1"}, "Rattus norvegicus [4]": {"test_system": "Rattus norvegicus", "experiment": "Compound is measured for oral antihypertensive activity in groups of 6-12 conscious spontaneously hypertensive rats at 50 mg/kg(fall in systolic blood pressure 6-24 hr after dosing)", "type": "functional, Artery", "outline": "as §1"}, "Rattus norvegicus [5]": {"test_system": "Rattus norvegicus", "experiment": "Compound is measured for oral antihypertensive activity in groups of 6-12 deoxy-corticosterone-sodium hypertensive (DOCA-Na) rats at 10 mg/kg", "type": "functional", "outline": "(§2)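 DOCA-Na rats were given two weeks to become hypertensive (systolic above 200 mmHg) and were then dosed orally, in groups of 6–12 and unanesthetized. Rats were warmed for 5–10 min at 37–38 °C and restrained. Systolic tail pressure was read with a cuff and pneumatic pulse transducer, before dosing and at 1, 3, 6 and 24 h post-dose.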"}, "Rattus norvegicus [6]": {"test_system": "Rattus norvegicus", "experiment": "Compound is measured for oral antihypertensive activity in groups of 6-12 conscious spontaneously hypertensive rats at 250 mg/kg", "type": "functional", "outline": "as §1"}, "Rattus norvegicus [7]": {"test_system": "Rattus norvegicus", "experiment": "Compound is measured for oral antihypertensive activity in groups of 6-12 deoxy-corticosterone-sodium hypertensive (DOCA-Na) rats at 10 mg/kg (fall in systolic blood pressure 6-24 hr after dosing)", "type": "functional, Artery", "outline": "as §2"}, "[8]": {"experiment": "Therapeutic ratio is oral dose producing sedation/reduction in blood pressure; Range is 30-60", "type": "ADME, tissue-based"}, "Canis familiaris [9]": {"test_system": "Canis familiaris", "experiment": "Oral dose required to cause 20% fall in sedation; Range is 30-60", "type": "functional, Canis lupus familiaris"}, "Rattus norvegicus [10]": {"test_system": "Rattus norvegicus", "experiment": "Oral dose required to cause 20% fall in sedation; Decrease spontaneous motor activity", "type": "functional", "outline": "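Normotensive rats were dosed orally. Spontaneous motor activity was counted with an electronic motility meter over a 10-min period starting 1 h after dosing. The dose was estimated from dose–response curves, with 95% fiducial limits.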"}, "Rattus norvegicus [11]": {"test_system": "Rattus norvegicus", "experiment": "Compound is measured for oral antihypertensive activity in groups of 6-12 deoxy-corticosterone-sodium hypertensive (DOCA-Na) rats at 0.5 mg/kg", "type": "functional", "outline": "as §2"}, "Rattus norvegicus [12]": {"test_system": "Rattus norvegicus", "experiment": "(§3) Oral dose required to cause 20% fall in blood pressure", "type": "functional"}, "[13]": {"experiment": "Therapeutic ratio is oral dose producing sedation/reduction in blood pressure", "type": "ADME, tissue-based"}, "Monkey": {"test_system": "Monkey", "experiment": "(§4) Oral dose required to cause 20% fall in sedation; Increase in foot shock rate", "type": "functional", "outline": "(§5)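 Male Charles River C-D rats and squirrel monkeys were trained to press a lever at a stable rate to postpone a 5-s foot shock, given every 20 s on failure. Drugs were given orally, with control sessions before, between and after test sessions. Avoidance-rate decrease and the increase in shocks/hour were recorded. Significance threshold: a 12% decrease or 4 extra shocks/hour (p ≤ 0.05).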"}, "Rattus norvegicus [14]": {"test_system": "Rattus norvegicus", "experiment": "as §4", "type": "functional", "outline": "as §5"}, "Rattus norvegicus [15]": {"test_system": "Rattus norvegicus", "experiment": "Compound is measured for oral antihypertensive activity in groups of 6-12 conscious spontaneously hypertensive rats at 10 mg/kg (fall in systolic blood pressure 6-24 hr after dosing)", "type": "functional, Artery", "outline": "as §1"}, "Rattus norvegicus [16]": {"test_system": "Rattus norvegicus", "experiment": "Compound is measured for oral antihypertensive activity in groups of 6-12 deoxy-corticosterone-sodium hypertensive (DOCA-Na) rats at 1 mg/kg; Range is 15-20%", "type": "functional", "outline": "as §2"}, "Rattus norvegicus [17]": {"test_system": "Rattus norvegicus", "experiment": "Compound is measured for oral antihypertensive activity in groups of 6-12 conscious spontaneously hypertensive rats at 0.5 mg/kg", "type": "functional", "outline": "as §1"}, "Rattus norvegicus [18]": {"test_system": "Rattus norvegicus", "experiment": "Compound is measured for oral antihypertensive activity in groups of 6-12 conscious spontaneously hypertensive rats at 1 mg/kg; Range is 15-20%", "type": "functional", "outline": "as §1"}, "Canis familiaris [19]": {"test_system": "Canis familiaris", "experiment": "as §3", "type": "functional, Canis lupus familiaris"}, "Rattus norvegicus [20]": {"test_system": "Rattus norvegicus", "experiment": "Compound is measured for oral antihypertensive activity in groups of 6-12 conscious spontaneously hypertensive rats at 10 mg/kg; Range is 15-20%", "type": "functional", "outline": "as §1"}, "Rattus norvegicus [21]": {"test_system": "Rattus norvegicus", "experiment": "Compound is measured for oral antihypertensive activity in groups of 6-12 deoxy-corticosterone-sodium hypertensive (DOCA-Na) rats at 10 mg/kg; Range is 15-20%", "type": "functional", "outline": "as §2"}, "Rattus norvegicus [22]": {"test_system": "Rattus norvegicus", "experiment": "Compound is measured for oral antihypertensive activity in groups of 6-12 deoxy-corticosterone-sodium hypertensive (DOCA-Na) rats at 60 mg/kg(fall in systolic blood pressure 6-24 h after dosing)", "type": "functional, Artery", "outline": "as §2"}, "Rattus norvegicus [23]": {"test_system": "Rattus norvegicus", "experiment": "Compound is measured for oral antihypertensive activity in groups of 6-12 conscious spontaneously hypertensive rats at 60 mg/kg", "type": "functional", "outline": "as §1"}, "Rattus norvegicus [24]": {"test_system": "Rattus norvegicus", "experiment": "Compound is measured for oral antihypertensive activity in groups of 6-12 conscious spontaneously hypertensive rats at 45 mg/kg; Range is 10-15%", "type": "functional", "outline": "as §1"}, "Rattus norvegicus [25]": {"test_system": "Rattus norvegicus", "experiment": "Compound is measured for oral antihypertensive activity in groups of 6-12 conscious spontaneously hypertensive rats at 10 mg/kg(fall in systolic blood pressure 6-24 hr after dosing)", "type": "functional, Artery", "outline": "as §1"}, "Rattus norvegicus [26]": {"test_system": "Rattus norvegicus", "experiment": "Compound is measured for oral antihypertensive activity in groups of 6-12 deoxy-corticosterone-sodium hypertensive (DOCA-Na) rats at 10 mg/kg(fall in systolic blood pressure 6-24 hr after dosing)", "type": "functional, Artery", "outline": "as §2"}, "Rattus norvegicus [27]": {"test_system": "Rattus norvegicus", "experiment": "Compound is measured for oral antihypertensive activity in groups of 6-12 conscious spontaneously hypertensive rats at 160 mg/kg; Range is 15-20%", "type": "functional", "outline": "as §1"}, "Rattus norvegicus [28]": {"test_system": "Rattus norvegicus", "experiment": "Compound is measured for oral antihypertensive activity in groups of 6-12 conscious spontaneously hypertensive rats at 100 mg/kg; Range is 15-20%", "type": "functional", "outline": "as §1"}}, "note": "Several values for one entry are separate records, joined by “and”; a condition that tells them apart may be missing. Equal entries are not always repeated."}
{"smiles": "COc1cccc(OC)c1/N=C(\\S)NCCN.O=C(O)/C=C\\C(=O)O", "values": [{"measurement": "Effect", "setting": "Rattus norvegicus [1]", "value": "<10", "unit": "%"}]}
{"smiles": "CNCC/N=C(\\S)Nc1c(Cl)cccc1Cl.O=C(O)/C=C\\C(=O)O", "values": [{"measurement": "Effect", "setting": "Rattus norvegicus [1]", "value": "<10", "unit": "%"}]}
{"smiles": "Cl.S=C(NCCN1CCCCC1)Nc1c(Cl)cccc1Cl", "values": [{"measurement": "Effect", "setting": "Rattus norvegicus [2]", "value": "<10", "unit": "%"}]}
{"smiles": "NCC/N=C(\\S)Nc1c(Cl)cc([N+](=O)[O-])cc1Cl.O=C(O)/C=C\\C(=O)O", "values": [{"measurement": "Effect", "setting": "Rattus norvegicus [3]", "value": "<10", "unit": "%"}, {"measurement": "Effect", "setting": "Rattus norvegicus [4]", "value": ">20", "unit": "%"}]}
{"smiles": "NCCNC(=O)Nc1c(Cl)cccc1Cl", "values": [{"measurement": "Effect", "setting": "Rattus norvegicus [5]", "value": "<10", "unit": "%"}, {"measurement": "Effect", "setting": "Rattus norvegicus [6]", "value": "<10", "unit": "%"}]}
{"smiles": "NCC/N=C(\\S)Nc1c(Cl)cccc1Cl.O=C(O)/C=C\\C(=O)O", "values": [{"measurement": "Effect", "setting": "Rattus norvegicus [7]", "value": ">20", "unit": "%"}, {"measurement": "selectivity ratio", "setting": "[8]", "value": 30}, {"measurement": "Dose", "setting": "Canis familiaris [9]", "value": 30, "unit": "mg/kg"}, {"measurement": "Dose", "setting": "Rattus norvegicus [10]", "value": 0.69, "unit": "mg/kg"}, {"measurement": "Effect", "setting": "Rattus norvegicus [11]", "value": "<10", "unit": "%"}, {"measurement": "Dose", "setting": "Rattus norvegicus [12]", "value": 2.4, "unit": "mg/kg"}, {"measurement": "Ratio", "setting": "[13]", "value": "0.28 and 0.71"}, {"measurement": "Dose", "setting": "Monkey", "value": ">64", "unit": "mg/kg"}, {"measurement": "Dose", "setting": "Rattus norvegicus [14]", "value": 1.7, "unit": "mg/kg"}, {"measurement": "Effect", "setting": "Rattus norvegicus [15]", "value": ">20", "unit": "%"}, {"measurement": "Effect", "setting": "Rattus norvegicus [16]", "value": 15, "unit": "%"}, {"measurement": "Effect", "setting": "Rattus norvegicus [17]", "value": "<10", "unit": "%"}, {"measurement": "Effect", "setting": "Rattus norvegicus [18]", "value": 15, "unit": "%"}, {"measurement": "Dose", "setting": "Canis familiaris [19]", "value": 1, "unit": "mg/kg"}]}
{"smiles": "CS/C(=N\\CCN)Nc1c(Cl)cccc1Cl", "values": [{"measurement": "Effect", "setting": "Rattus norvegicus [20]", "value": 15, "unit": "%"}, {"measurement": "Effect", "setting": "Rattus norvegicus [21]", "value": 15, "unit": "%"}]}
{"smiles": "N/C(S)=N/c1c(Cl)cccc1Cl", "values": [{"measurement": "Effect", "setting": "Rattus norvegicus [22]", "value": "< 10", "unit": "%"}, {"measurement": "Effect", "setting": "Rattus norvegicus [23]", "value": "<10", "unit": "%"}]}
{"smiles": "CCN(CC)CC/N=C(\\S)Nc1c(Cl)cccc1Cl.Cl", "values": [{"measurement": "Effect", "setting": "Rattus norvegicus [24]", "value": 10, "unit": "%"}]}
{"smiles": "NCC/N=C(\\S)Nc1c(Br)cccc1Br", "values": [{"measurement": "Effect", "setting": "Rattus norvegicus [25]", "value": ">20", "unit": "%"}, {"measurement": "Effect", "setting": "Rattus norvegicus [26]", "value": ">20", "unit": "%"}, {"measurement": "Effect", "setting": "Rattus norvegicus [18]", "value": 15, "unit": "%"}]}
{"smiles": "CN1CCN(CC/N=C(\\S)Nc2c(Cl)cccc2Cl)CC1.Cl.Cl", "values": [{"measurement": "Effect", "setting": "Rattus norvegicus [27]", "value": 15, "unit": "%"}]}
{"smiles": "Cc1ccc(/N=C(\\S)NCCN)c(C)c1.O=C(O)/C=C\\C(=O)O", "values": [{"measurement": "Effect", "setting": "Rattus norvegicus [1]", "value": "<10", "unit": "%"}]}
{"smiles": "NCC/N=C(\\S)Nc1c(Cl)cc(Cl)cc1Cl.O=C(O)/C=C\\C(=O)O", "values": [{"measurement": "Effect", "setting": "Rattus norvegicus [28]", "value": 15, "unit": "%"}, {"measurement": "Effect", "setting": "Rattus norvegicus [3]", "value": "<10", "unit": "%"}]}
{"smiles": "O=C(O)CC/N=C(\\S)Nc1c(Cl)cccc1Cl", "values": [{"measurement": "Effect", "setting": "Rattus norvegicus [1]", "value": "<10", "unit": "%"}]}
{"smiles": "Cl.N=C(N)CC/N=C(\\S)Nc1c(Cl)cccc1Cl", "values": [{"measurement": "Effect", "setting": "Rattus norvegicus [1]", "value": "<10", "unit": "%"}]}
{"smiles": "CC(=O)NCC/N=C(\\N)Nc1c(Cl)cccc1Cl", "values": [{"measurement": "Effect", "setting": "Rattus norvegicus [5]", "value": "<10", "unit": "%"}, {"measurement": "Effect", "setting": "Rattus norvegicus [6]", "value": "<10", "unit": "%"}]}
